# Assay results collected from several papers.
# Protocols differ between the studies behind these lines.
# RPS6KA5 C-terminal kinase domain: Ribosomal protein S6 kinase alpha-5, C-terminal kinase domain (RPS6KA5, Homo sapiens, UniProt O75582)
# RPS6KA5: Ribosomal protein S6 kinase alpha-5 (RPS6KA5, Homo sapiens, UniProt O75582)
# RPS6KA5 N-terminal kinase domain: Ribosomal protein S6 kinase alpha-5, N-terminal kinase domain (RPS6KA5, Homo sapiens, UniProt O75582)
Compound,target,read-out,mode,technique,tested at,quantity,result
Cc1nn(C)cc1-c1nc2c(N3CCN(Cc4ccc(Cl)cc4)CC3)c(Cl)cnc2[nH]1,RPS6KA5 C-terminal kinase domain,binding,,competition with immobilised ligand,1 µM,remaining binding,100%
C#Cc1n[nH]c2c(-c3cn([C@@H](C)c4ccccc4)c(=O)[nH]c3=O)cc(F)cc12,RPS6KA5,enzyme activity,inhibitor,,0.1 µM,inhibition,-1.9%
Cn1cncc1[C@@](O)(COc1ccc(C#N)cc1-c1ccc(OC(F)(F)F)cc1)c1ccc(C#N)cc1,RPS6KA5 N-terminal kinase domain,cell-free assay,,competition with immobilised ligand,1 µM,remaining binding,88%
O=c1[nH]c2ccccc2n1C1CCN(Cc2ccc(-c3[nH]c4cc5ncnc5cc4nc3-c3ccccc3)cc2)CC1,RPS6KA5,cell-free assay,,,0.5 µM,remaining signal,103%
C#Cc1n[nH]c2c(-c3cn([C@@H](C)c4ccccn4)c(=O)[nH]c3=O)cc(F)cc12,RPS6KA5,enzyme activity,inhibitor,,0.1 µM,inhibition,2%
Nc1ncc(-c2nc(N3CCOCC3)nc(N3CCOCC3)n2)c(C(F)F)n1,RPS6KA5 N-terminal kinase domain,binding,,competition with immobilised ligand,10 µM,remaining binding,88%
Cn1cc(-c2cccc(N3CCc4c(sc5c4CC(C)(C)C5)C3=O)c2CO)cc(Nc2ccncn2)c1=O,RPS6KA5,enzyme activity,inhibitor,,1 µM,inhibition,2%
N#CC1(c2ccccn2)CCN(Cc2cc(C(=O)O)c(=O)n3ccccc23)CC1,RPS6KA5 C-terminal kinase domain,cell-free assay,,competition with immobilised ligand,1 µM,remaining binding,83%
Cn1cc(-c2cc(F)cc(N3CCn4c(cc5c4CCCC5)C3=O)c2CO)cc(Nc2ccc(N3CCN(C4COC4)CC3)cn2)c1=O,RPS6KA5,enzyme activity,inhibitor,,0.1 µM,inhibition,13%
CC(C)(C)c1cc(C=C(C#N)C#N)cc(Br)c1O,RPS6KA5,enzyme activity,inhibitor,,0.5 µM,remaining activity,108%
